Assay results published in ChEMBL document CHEMBL1154981, “Chemical constituents from the leaves and stems of Schisandra rubriflora” (J Nat Prod, 2010).
Converted amounts (≈) assume the structure as drawn.

Columns and labels:
[1] = tested on: Human immunodeficiency virus 1; experiment: Antiviral activity against HIV1-infected human C8166 cells; type: functional, organism-based; conditions: Human immunodeficiency virus 1, C8166
Method in brief: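 Protection of C8166 cells from HIV-1 cytopathic effects, read as EC50. Run alongside the cytotoxicity measurement, with AZT as positive control.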

[2] = Selectivity index, ratio of antiviral activity against HIV1-infected human C8166 cells over cytotoxicity against human C8166 cells; type: toxicity, cell-based; conditions: uninfected and HIV-1-infected, read-out: Selectivity Index
HepG2 = experiment: Cytotoxicity against human HepG2 cells after 48 hrs by SRB assay; type: functional, cell-based; conditions: HepG2, 48 h
K562 = experiment: Cytotoxicity against human K562 cells after 48 hrs by SRB assay; type: functional, cell-based; conditions: K562, 48 h
[3] = Cytotoxicity against human C8166 cells by MTT assay; type: cell-based
Method in brief: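 Uninfected C8166 cells scored for viability by MTT, giving CC50. Run in parallel with the HIV-1 cytopathic-effect assay, with AZT as reference.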

Q: With `C[C@@H]1C(=O)O[C@H]2[C@@H]1O[C@]13O[C@@]4(CC[C@]5(C)C(=O)[C@](C)(O)[C@@]2(O)[C@H]15)C[C@]12OC(=O)C[C@H]1OC(C)(C)[C@@H]2[C@@H](O)C[C@H]4C3=O` [SCHIRUBRIDILACTONE A] as the compound, how does the EC50 [1] read?
A: 30.1 µg/mL (≈ 52.2 µM)

Q: What about the selectivity ratio [2] of the same compound?
A: 5.1

Q: And the IC50 (HepG2)?
A: > 5 µg/mL

Q: And the IC50 (K562)?
A: > 5 µg/mL

Q: Which results are given for `C/C(=C/[C@H]1O[C@]23O[C@@]4(CC[C@]5(C)C(=O)[C@](C)(O)[C@H]1[C@H]25)C[C@]12OC(=O)C[C@H]1OC(C)(C)[C@@H]2CC=C4C3=O)C(=O)O` [SCHIRUBRIDILACTONE B]?
A: EC50 [1]: 15.2 µg/mL (≈ 28 µM); selectivity ratio [2]: 9; IC50 (HepG2): > 5 µg/mL; IC50 (K562): > 5 µg/mL

Q: For `C[C@@H]1C(=O)[C@@]2(C)CC[C@]34C[C@]56OC(=O)C[C@H]5O[C@@](C)(CO)[C@@H]6CC[C@@]3(O)C(=O)[C@@]3(O[C@]5(C[C@H](C)C(=O)O5)[C@@H]1[C@H]32)O4` [SCHIRUBRIDILACTONE C], which EC50 [1] is on record?
A: 14.3 µg/mL (≈ 25.5 µM)

Q: What about the selectivity ratio [2] of the same compound?
A: 8.7

Q: With `C[C@@H]1C(=O)O[C@H]2[C@@H]1O[C@]13O[C@@]4(CC[C@]5(C)C(=O)[C@@H](C)[C@H]2[C@H]15)C[C@]12OC(=O)C[C@H]1OC(C)(C)[C@@H]2C[C@@H]1O[C@@]14C3=O` [SCHIRUBRIDILACTONE D] as the compound, how does the EC50 [1] read?
A: 80.8 µg/mL (≈ 149 µM)

Q: And the selectivity ratio [2]?
A: 2.2

Q: What about the IC50 (HepG2) of the same compound?
A: > 5 µg/mL

Q: What about the IC50 (K562) of the same compound?
A: > 5 µg/mL

Q: For `CC1(C)O[C@@H]2CC(=O)O[C@@]23C[C@]24CC[C@]5(C)C(=O)[C@](C)(O)[C@]6(O)[C@H]7OC(=O)[C@](C)(O)[C@H]7O[C@@](O2)(C(=O)C4=CC[C@@H]13)[C@@H]65` [SCHIRUBRIDILACTONE E], which EC50 [1] is on record?
A: 66.8 µg/mL (≈ 116 µM)

Q: What about the selectivity ratio [2] of the same compound?
A: 3.1

Q: What about the IC50 (HepG2) of the same compound?
A: > 5 µg/mL

Q: What about the IC50 (K562) of the same compound?
A: > 5 µg/mL

Q: For `CC1=C[C@H]([C@H]2O[C@]34C(=CC[C@@H]3[C@@H]2C)[C@@H]2[C@H](O)C[C@H]3C(C)(C)O[C@@H]5CC(=O)O[C@@]53C[C@@]2(O)C[C@@H]4O)OC1=O` [SCHIRUBRIDILACTONE F], which EC50 [1] is on record?
A: 50.1 µg/mL (≈ 97 µM)

Q: What about the selectivity ratio [2] of the same compound?
A: 3.5

Q: What about the IC50 (HepG2) of the same compound?
A: > 5 µg/mL

Q: What about the IC50 (K562) of the same compound?
A: > 5 µg/mL

Q: For `Cc1cn([C@H]2C[C@H](N=[N+]=[N-])[C@@H](CO)O2)c(=O)[nH]c1=O` [ZIDOVUDINE], which CC50 [3] is on record?
A: > 200 µg/mL
